Measurements from different studies.
Target: Citron Rho-interacting kinase (CIT, Homo sapiens, UniProt O14578)

Compound	observed	method	concentration	remaining binding [%]
O=c1nc(-c2ccccn2)sc2ccccc12	binding	competition with immobilised ligand	1 µM	100
FC(F)(F)Oc1cccc(-c2cnc3ccc(-c4ccncc4)nn23)c1	cell-free assay	competition with immobilised ligand	5 µM	34
O=C(c1ccc(Nc2ncc(Cl)c(-c3cc4ccccc4s3)n2)cc1)N1CCC(N2CCCC2)CC1	binding	competition with immobilised ligand	1 µM	30
CNC(=O)c1ccc(Nc2ncc(C(F)(F)F)c(NCc3nccnc3N(C)S(C)(=O)=O)n2)cc1	cell-free assay	competition with immobilised ligand	0.1 µM	68
CN(CCCC(F)(F)F)c1nccc(-c2cnn3ncccc23)n1	binding	–	1 µM	88
c1cncc(-c2cccc(Nc3nccc(NC4CCCCC4)n3)c2)c1	binding	competition with immobilised ligand	10 µM	42
O=C(NCc1ncc(C(F)(F)F)cc1Cl)c1ccc2c(c1)C1(CCS(=O)(=O)CC1)[C@@H](C1CC1)N2S(=O)(=O)c1ccc(F)cc1	cell-free assay	competition with immobilised ligand	1 µM	84
CN(C)c1nccc(-c2cnn3ncccc23)n1	binding	–	1 µM	86
COc1ncc2cc3ccccc3nc2c1C#N	cell-free assay	competition with immobilised ligand	5 µM	40
O=C(Nc1c[nH]nc1C(=O)NC1CCNCC1)c1cc(F)cc(F)c1	binding	competition with immobilised ligand	1 µM	100
O=C(c1ccc(Nc2ncc(Cl)c(-c3ccc(Cl)s3)n2)cc1)N1CCC(N2CCCC2)CC1	binding	competition with immobilised ligand	1 µM	30
N[C@H]1CCN(c2nccc(-c3cnn4ncccc34)n2)C1	binding	–	1 µM	100
CC(=O)c1c(NS(C)(=O)=O)c2cc(-c3ccc(Cl)cc3)c(-c3ccc(Cl)cc3Cl)nc2n(C)c1=O	cell-free assay	competition with immobilised ligand	1 µM	96
Cc1cnn2ncc(-c3ccnc(N(C)C)n3)c2c1	binding	–	1 µM	82
O=C(c1ccc(Nc2nccc(-c3cc4ccccc4s3)n2)cc1)N1CCC(N2CCCC2)CC1	binding	competition with immobilised ligand	1 µM	57
COc1ccnn2ncc(-c3ccnc(N(C)C)n3)c12	binding	–	1 µM	95
CCC(=O)N[C@H]1CC[C@@H](C(=O)N(C)c2ccc(-c3nc4ccccc4o3)cc2)C1	cell-free assay	competition with immobilised ligand	1 µM	99
F[C@@H]1CCN(c2nccc(-c3cnn4ncccc34)n2)C1	binding	–	1 µM	75
CNC(=O)[C@@H]1CC[C@@H](n2c(-c3ccc4cnccc4c3)nc3ccc(C(=O)NCc4cccc(C(N)=O)c4)cc32)C1	binding	competition with immobilised ligand	1 µM	100
